Results on six compounds are retold here after publication PMC11984575 (Neurobiology of Pain, 2025).

Entries after “also recorded” stand apart in the source; their conditions may differ. A value given as a limit tells only on which side of the number the result lay.

The test system of data set [1] is humanized NaV1.8 rats. The experiment in a line: CFA-induced thermal hyperalgesia. In kind it is in vivo, rat. Particulars: one hour post dosing; for hind paw withdrawal latency vs vehicle (thermal hyperalgesia): 24 h after CFA. A digest of the protocol: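 Male humanized NaV1.8 rats; baseline Hargreaves latency as mean of two trials, 20 s cutoff. CFA (50 μL, 1 mg/mL) given intraplantar into mid-plantar hind paw; latencies retested at 24 h. Rats then randomized to PO vehicle or test compound (1 or 10 mg/kg), or diclofenac 80 mg/kg ip. Latency read 1 h post-dose; blinded; n = 20/group; two-way ANOVA with Bonferroni; mean ± SD.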

The subject of another data set is rat NaV1.8 channels. To be noted: cited from earlier work; for potency in rats: ref Gilchrist et al., 2024, Osteen et al., 2025.
A further data set deals with rodent NaV1.8 channel (Rattus norvegicus, UniProt Q62968). The class given is cell-based.
Data set [2] deals with T1, human NaV1.8 (Homo sapiens, UniProt Q9Y5Y9). In kind it is cell-based.
The target in data set [3] is T1, human NaV1.8. The data set is described as follows: Automated patch clamp. The class given is cell-based. Particulars: train of 10 pulses at 1 Hz vs first pulse.
The target of a further data set is human NaV1.1 (Homo sapiens, UniProt P35498). The experiment in a line: Automated patch clamp. In kind it is cell-based.
In another data set the target is human NaV1.2 (Homo sapiens, UniProt Q99250). The experiment in a line: Automated patch clamp. In kind it is cell-based. (In general: The patch-clamp technique gives a direct electrical read-out from membranes.)
A further data set has as its target human NaV1.3 (Homo sapiens, UniProt Q9NY46). The experiment in a line: Automated patch clamp. In kind it is cell-based.
Another data set deals with human NaV1.4 (Homo sapiens, UniProt P35499). The data set is described as follows: Automated patch clamp. The class given is cell-based. Particulars: vs human NaV1.8.
For another data set, the target named is human NaV1.5 (Homo sapiens, UniProt Q14524). The data set is described as follows: Automated patch clamp. In kind it is cell-based.
Another data set addresses human NaV1.6 (Homo sapiens, UniProt Q9UQD0). The data set is described as follows: Automated patch clamp. The class given is cell-based.
The next data set deals with human NaV1.7 (Homo sapiens, UniProt Q15858). The experiment in a line: Automated patch clamp. The class given is cell-based.
The next data set addresses human NaV1.9 (Homo sapiens, UniProt Q9UI33). The experiment in a line: Automated patch clamp. In kind it is cell-based.
The nature of data set [4]: Rat plasma protein binding. In kind it is in vitro ADME.
Data set [5] concerns the target Chimera 1: NaV1.5(1–711) – NaV1.8(660–890) – NaV1.5(940–2015) (Homo sapiens, UniProt Q14524+Q9Y5Y9). The data set is described as follows: QPatch II sodium currents of chimeric NaV channel in FS-293 HEK cells. In kind it is cell-based. Put shortly:
(§1)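 Chimeric NaV1.5/NaV1.8 constructs electroporated into FS-293 HEK cells; currents recorded on QPatch II. External (mM): 150 NaCl, 5 KCl, 2 CaCl2, 1 MgCl2, 10 HEPES, 12 dextrose, pH 7.3 (NaOH), 330 Osm. Steps from −90 to +10 mV; IC50 by non-linear regression, bounds 0–1, Hill slope free.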

Data set [6] deals with Chimera 2: NaV1.8(1–399) – NaV1.5(416–1199) – NaV1.8(1148–1956) (Homo sapiens, UniProt Q14524+Q9Y5Y9). The data set is described as above. To be noted: VSDII of NaV1.5 swapped into NaV1.8. The class given is cell-based. Put shortly: as §1
Data set [7] concerns the target Chimera A: NaV1.5(1–770) – NaV1.8(719–751) – NaV1.5(804–2015) (Homo sapiens, UniProt Q14524+Q9Y5Y9). Described as above. In kind it is cell-based. A digest of the protocol: as §1
For data set [8], the target named is Chimera B: NaV1.8(1–718) – NaV1.5(771–803) – NaV1.8(752–1956) (Homo sapiens, UniProt Q14524+Q9Y5Y9). The description is as above. The class given is cell-based. Particulars: VSDIIS3 of NaV1.5 in NaV1.8. A digest of the protocol: as §1
The test system of data set [9] is wild-type Sprague-Dawley rats. The data set is described as follows: Capsaicin nocifensive behavior. In kind it is in vivo, rat. Particulars: 10 mg/kg PO, 1 h before capsaicin. Put shortly: (§2)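 Male rats, humanized or wild-type Sprague-Dawley, acclimated to chamber twice beforehand and 15 min on test day. Test compound given PO 1 h before intradermal capsaicin (25 μL, 0.01 %, in ethanol/Tween80/saline 20:7:73) into left hind paw. Flinches counted over 5 min; blinded, randomized order. Wild-type: n = 10/group, Student's t-test. Humanized dose-response: per-animal % inhibition of vehicle mean fitted against unbound plasma level (tail-vein blood post-test) for in vivo IC50.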

Data set [10] deals with humanized NaV1.8 rats. The experiment in a line: Capsaicin nocifensive behavior. In kind it is in vivo, rat. A digest of the protocol: as §2
Data set [11] relates to humanized NaV1.8 rats. The experiment in a line: Spinal nerve ligation. To be noted: one-hour post-dosing. The class given is in vivo, rat. A digest of the protocol: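 Male humanized NaV1.8 rats; baseline von Frey PWT (Up-Down, plantar) <9 g excluded. Under isoflurane, L6 transverse process removed; L5 spinal nerve tightly ligated and cut. After 1 week, PWT >6 g excluded. Day 1: PO vehicle (10 % Tween 80) or 10 mg/kg; after 4-day washout and reassessment, PO vehicle or 1 mg/kg. PWT read 1 h post-dose; blinded; mixed-effects model, Bonferroni; mean ± SD.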

Data set [12] in a line: Total plasma exposure in CFA and SNL studies. In kind it is in vivo, rat. Particulars: for Total plasma exposure: SNL study, approximately 1-hour post-dosing; for concentration at 4 h: rat, plasma, po. Put shortly:
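Tail-vein blood for total plasma levels after PO test compound (1 or 10 mg/kg): in CFA rats at 4 h post-dose, in SNL rats right after mechanical testing, about 1 h post-dose.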

The test system of data set [13] is all other recombinant human NaV channel isoforms. To be noted: highest concentrations tested (30–34 uM); ref Vardigan et al., 2024; cited from earlier work.
Another data set deals with rat SNL model. Particulars: cited from earlier work.
The next data set has as its system NaV1.8. Particulars: blocks more current as stimulation rate increases; ref Payne et al., 2015; cited from earlier work.

T1 sequence (Q9Y5Y9 whole entry): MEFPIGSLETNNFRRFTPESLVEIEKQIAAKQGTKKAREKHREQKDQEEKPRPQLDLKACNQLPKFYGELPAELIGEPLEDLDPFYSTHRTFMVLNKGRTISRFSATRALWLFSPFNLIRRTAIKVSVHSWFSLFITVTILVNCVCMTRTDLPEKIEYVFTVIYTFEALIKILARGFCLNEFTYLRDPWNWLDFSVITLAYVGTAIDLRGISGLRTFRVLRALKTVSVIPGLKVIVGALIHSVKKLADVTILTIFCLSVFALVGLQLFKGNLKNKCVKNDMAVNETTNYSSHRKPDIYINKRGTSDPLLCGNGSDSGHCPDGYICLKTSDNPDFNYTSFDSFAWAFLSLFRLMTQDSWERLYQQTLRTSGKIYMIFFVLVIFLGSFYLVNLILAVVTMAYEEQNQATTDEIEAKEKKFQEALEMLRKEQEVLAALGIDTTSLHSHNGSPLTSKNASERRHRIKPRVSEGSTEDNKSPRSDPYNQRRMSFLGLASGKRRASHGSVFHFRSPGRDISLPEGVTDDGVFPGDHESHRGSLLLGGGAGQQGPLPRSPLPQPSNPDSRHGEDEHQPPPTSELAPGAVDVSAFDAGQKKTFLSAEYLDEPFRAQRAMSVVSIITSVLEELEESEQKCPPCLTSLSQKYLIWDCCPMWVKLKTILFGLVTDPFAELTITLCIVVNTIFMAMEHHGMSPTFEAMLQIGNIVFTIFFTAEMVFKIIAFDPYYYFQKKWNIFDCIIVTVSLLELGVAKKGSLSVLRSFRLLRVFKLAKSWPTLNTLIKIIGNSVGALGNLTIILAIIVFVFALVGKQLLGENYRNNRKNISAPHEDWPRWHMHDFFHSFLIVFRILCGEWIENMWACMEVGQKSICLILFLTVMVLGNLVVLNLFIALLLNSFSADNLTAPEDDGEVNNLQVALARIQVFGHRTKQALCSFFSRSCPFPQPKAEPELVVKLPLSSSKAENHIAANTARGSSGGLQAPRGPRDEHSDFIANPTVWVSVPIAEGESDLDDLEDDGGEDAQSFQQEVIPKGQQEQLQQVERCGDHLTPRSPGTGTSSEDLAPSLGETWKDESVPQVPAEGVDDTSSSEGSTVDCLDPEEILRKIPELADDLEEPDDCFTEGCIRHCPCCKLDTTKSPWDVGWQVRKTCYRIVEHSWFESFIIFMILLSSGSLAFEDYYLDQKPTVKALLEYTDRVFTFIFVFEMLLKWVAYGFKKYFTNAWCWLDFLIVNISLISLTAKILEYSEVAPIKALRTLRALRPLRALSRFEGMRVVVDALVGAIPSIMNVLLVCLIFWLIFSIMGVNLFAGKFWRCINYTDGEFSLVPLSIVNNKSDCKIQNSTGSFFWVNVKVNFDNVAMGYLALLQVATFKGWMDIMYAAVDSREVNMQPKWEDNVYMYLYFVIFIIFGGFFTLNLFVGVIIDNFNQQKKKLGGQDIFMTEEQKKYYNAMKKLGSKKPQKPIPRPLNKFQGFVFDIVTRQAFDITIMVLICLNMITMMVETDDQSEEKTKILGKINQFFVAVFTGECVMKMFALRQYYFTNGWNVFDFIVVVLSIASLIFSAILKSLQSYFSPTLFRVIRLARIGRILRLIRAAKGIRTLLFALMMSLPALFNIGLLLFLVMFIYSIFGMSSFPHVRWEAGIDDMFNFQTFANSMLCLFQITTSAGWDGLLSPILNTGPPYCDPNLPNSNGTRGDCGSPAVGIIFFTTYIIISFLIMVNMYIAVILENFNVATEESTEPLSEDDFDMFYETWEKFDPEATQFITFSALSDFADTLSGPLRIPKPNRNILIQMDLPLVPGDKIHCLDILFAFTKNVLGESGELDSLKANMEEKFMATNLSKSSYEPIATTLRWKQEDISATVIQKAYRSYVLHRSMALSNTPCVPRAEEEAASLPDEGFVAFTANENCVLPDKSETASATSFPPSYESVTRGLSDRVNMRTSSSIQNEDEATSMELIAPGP
Chain of human NaV1.4 (P35499 whole entry): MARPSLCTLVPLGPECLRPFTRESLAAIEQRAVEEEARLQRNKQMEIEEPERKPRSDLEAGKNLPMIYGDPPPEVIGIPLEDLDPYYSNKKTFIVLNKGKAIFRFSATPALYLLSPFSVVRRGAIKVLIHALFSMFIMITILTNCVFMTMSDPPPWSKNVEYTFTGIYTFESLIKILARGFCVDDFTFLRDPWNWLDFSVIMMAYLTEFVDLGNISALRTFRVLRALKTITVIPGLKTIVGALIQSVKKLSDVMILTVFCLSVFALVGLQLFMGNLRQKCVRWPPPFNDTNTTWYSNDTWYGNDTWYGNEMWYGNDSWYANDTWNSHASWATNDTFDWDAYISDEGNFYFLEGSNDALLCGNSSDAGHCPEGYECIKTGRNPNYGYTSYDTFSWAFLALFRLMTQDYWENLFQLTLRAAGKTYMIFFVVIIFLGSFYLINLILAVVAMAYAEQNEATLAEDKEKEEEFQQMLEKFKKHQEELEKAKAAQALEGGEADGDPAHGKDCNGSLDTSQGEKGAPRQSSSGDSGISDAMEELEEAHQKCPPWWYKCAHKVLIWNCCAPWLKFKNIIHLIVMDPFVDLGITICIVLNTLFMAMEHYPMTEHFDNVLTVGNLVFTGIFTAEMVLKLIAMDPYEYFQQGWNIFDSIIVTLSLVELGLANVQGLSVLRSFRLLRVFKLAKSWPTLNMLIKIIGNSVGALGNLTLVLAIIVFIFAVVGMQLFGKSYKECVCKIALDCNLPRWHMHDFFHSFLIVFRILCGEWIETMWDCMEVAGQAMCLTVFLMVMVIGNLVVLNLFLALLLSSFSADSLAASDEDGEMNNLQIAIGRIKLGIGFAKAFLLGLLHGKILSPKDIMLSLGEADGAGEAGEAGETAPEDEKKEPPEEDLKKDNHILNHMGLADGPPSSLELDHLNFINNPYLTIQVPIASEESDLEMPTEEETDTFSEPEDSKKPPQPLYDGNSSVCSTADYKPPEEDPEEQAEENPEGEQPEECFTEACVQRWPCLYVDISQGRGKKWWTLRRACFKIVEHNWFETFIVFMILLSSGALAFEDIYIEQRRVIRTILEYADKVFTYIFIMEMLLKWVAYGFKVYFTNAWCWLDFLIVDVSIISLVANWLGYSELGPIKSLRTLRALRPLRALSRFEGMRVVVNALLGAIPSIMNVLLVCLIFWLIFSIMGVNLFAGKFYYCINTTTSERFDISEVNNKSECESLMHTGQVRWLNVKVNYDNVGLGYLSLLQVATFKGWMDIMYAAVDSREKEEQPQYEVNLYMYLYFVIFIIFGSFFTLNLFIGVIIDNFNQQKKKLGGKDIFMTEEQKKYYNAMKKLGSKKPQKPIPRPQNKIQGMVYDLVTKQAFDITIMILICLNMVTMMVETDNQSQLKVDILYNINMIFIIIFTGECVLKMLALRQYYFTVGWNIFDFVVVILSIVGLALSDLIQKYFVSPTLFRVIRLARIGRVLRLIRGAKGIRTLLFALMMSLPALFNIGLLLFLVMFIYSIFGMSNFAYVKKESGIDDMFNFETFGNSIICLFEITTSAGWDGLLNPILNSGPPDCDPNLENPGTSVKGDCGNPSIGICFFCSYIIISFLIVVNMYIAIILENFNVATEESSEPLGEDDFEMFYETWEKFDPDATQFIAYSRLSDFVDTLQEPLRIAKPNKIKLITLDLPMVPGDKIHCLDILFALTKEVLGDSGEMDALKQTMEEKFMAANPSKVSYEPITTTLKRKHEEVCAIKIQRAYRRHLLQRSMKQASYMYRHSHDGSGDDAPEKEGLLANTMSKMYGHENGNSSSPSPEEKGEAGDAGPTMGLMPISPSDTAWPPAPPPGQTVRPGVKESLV

Regarding `O=C(O)Cc1ccccc1Nc1c(Cl)cccc1Cl` [Diclofenac, reference compound], the “thermal hyperalgesia vs vehicle” value in the data set with humanized NaV1.8 rats [1] (80 mg/kg intraperitoneal, positive control) is on record as “reversed thermal hyperalgesia”.

As to `Cc1cc(F)ccc1Oc1ncc(C(F)(F)F)cc1C(=O)Nc1cccc([S@](C)(=N)=O)c1` [LTGO-33], in the data set on rat NaV1.8 channels, the potency in rats result was “reduced potency in rats”.

On to `Cc1ccc(C(=O)Nc2ccnc(S(N)(=O)=O)c2)c(N2CCCC(F)(F)CC2)n1` [MSD199, 2-(4,4-difluoroazepan-1-yl)-6-methyl-N-(2-sulfamoylpyridin-4-yl)-nicotinamide], for which the half-maximal inhibitory concentration (IC50) – broadly, the point on the concentration scale where inhibition reaches its midpoint – on rodent NaV1.8 channel is 4.83 µM; against human NaV1.8 [2], 0.0056 µM; against human NaV1.1, > 33.6 µM; at human NaV1.2 it was > 33.6 µM; at human NaV1.3, > 33.6 µM; at human NaV1.5, > 33.6 µM. For the same compound, the IC50 was > 33.6 µM against human NaV1.6; > 33.6 µM on human NaV1.7; > 33 µM at human NaV1.9; 0.0011 µM in data set [5]; 0.0086 µM in data set [7]. The frequency dependency entry on human NaV1.8 [3] is “does not display frequency dependency”. Moreover, the “selectivity over recombinant human NaV1.4 channel” value on human NaV1.4 is listed as ~2000 fold. Moreover, in data set [4], the fraction unbound (in general, the share of the substance not bound to proteins or other matrix) was 0.15. Besides, the “sodium current inhibition, Chimera 2” value in data set [6] is given as “disruption of sodium current inhibition”. Moreover, in data set [8], the “potency, Chimera B” value is reported as “abolished the potency”. Also, the “effect on capsaicin-induced nocifensive behavior” value in data set [9] is reported as “had no effect; also recorded: no observable impact”; in the data set on humanized NaV1.8 rats [10] (10 mg/kg PO, 1 h before capsaicin (Fig. 2B), 10 mg/kg), “significantly blocked”. The “nocifensive responses vs vehicle, dose-response” value in the data set on humanized NaV1.8 rats [10] (1 mg/kg PO (Fig. 2C)), in the data set with humanized NaV1.8 rats [10] (3 mg/kg PO (Fig. 2C)) and in the data set on humanized NaV1.8 rats [10] (10 mg/kg PO (Fig. 2C)) was “significantly lower than vehicle” in each case. In addition, the “hind paw withdrawal latency vs vehicle (thermal hyperalgesia)” value with humanized NaV1.8 rats [1] (1 mg/kg PO) is “but not at 1 mg/kg, significantly increased”; with humanized NaV1.8 rats [1] (10 mg/kg PO), “significantly increased”. Besides, the “paw withdrawal thresholds vs vehicle (mechanical allodynia)” value in the data set on humanized NaV1.8 rats [11] (1 mg/kg PO) is recorded as “no significant antiallodynic effects; also recorded: did not significantly alter paw withdrawal thresholds”; with humanized NaV1.8 rats [11] (10 mg/kg PO) it was “demonstrated significant antiallodynic effects; also recorded: significant reversal of mechanical allodynia”. Further, the values for the Total plasma exposure in data set [12] (1 mg/kg PO) and in data set [12] (10 mg/kg PO) were 73.06 ± 4.71 nM and 1117 ± 84.19 nM, respectively. Further, the concentration at 4 h in data set [12] (1 mg/kg) amounted to 20.1 ± 5.1 nM; in data set [12] (10 mg/kg), 199 ± 27.3 nM. The “inhibition of all other recombinant human NaV channel isoforms” value in data set [13] is “no inhibition”.

For `COc1cc(NC(=O)c2ccc(-c3ccc(Cl)cc3)o2)cc(OC)c1` [Molecule A-803467], the SNL-induced mechanical allodynia entry in the data set on rat SNL model (rodents, ref Jarvis et al., 2007) was “demonstrated reversal of SNL-induced mechanical allodynia”. Besides, the “potency in wildtype rodents” value in the data set with rat NaV1.8 channels (ref Jarvis et al., 2007) is “exhibited reduced potency in wildtype rodents”.

For the compound `CNC(=O)c1ccc(-c2cc(Cl)cc(Cl)c2Cl)c(N)n1` [PF-01247324], the “neuropathic pain in rat SNL model” value in the data set on rat SNL model (rat, ref Payne et al., 2015) is listed as “reversed neuropathic pain in the rat SNL model”. Further, the frequency dependency entry in the data set on NaV1.8 was “demonstrates frequency dependency”.

As for `COc1c([C@H]2[C@H](C(=O)Nc3ccnc(C(N)=O)c3)O[C@@](C)(C(F)(F)F)[C@H]2C)ccc(F)c1F` [VX-548], the potency in rats result in the data set with rat NaV1.8 channels is given as “reduced potency in rats”.
